# Measurements from ChEMBL document CHEMBL1143945, “N-phenethyl and N-naphthylmethyl isatins and analogues as in vitro cytotoxic agents” (Bioorg Med Chem, 2008).
# Tests used:
# U-937 = assay: Cytotoxicity against human U937 cells; assay type: functional, cell-based
# Method in brief: (§1)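 ATCC lines kept in RPMI-1640 with 2 mM L-glutamine, sodium bicarbonate, 5% FCS at 37 °C, 5% CO2. Adherent cells trypsinized, and viable cells counted by Trypan blue on a hemocytometer before seeding. MTS (CellTiter 96 AQueous One) metabolic read-out. IC50 is 50% inhibition of metabolic activity from sigmoidal dose-response curves. Triplicates in at least two independent experiments.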
# PC-3 = assay: Cytotoxicity against human PC3 cells; assay type: functional, cell-based; method in brief: as §1
# Jurkat = assay: Cytotoxicity against human Jurkat cells; assay type: functional, cell-based; method in brief: as §1
# MCF7 = assay: Cytotoxicity against human MCF7 cells; assay type: functional, cell-based; method in brief: as §1
# HCT-116 = assay: Cytotoxicity against human HCT116 cells; assay type: functional, cell-based; method in brief: as §1
# [1] = Inhibition of bovine neuronal tubulin polymerization for 60 mins; parameters: species or system Bos taurus
# Method in brief: (§2)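 Purified bovine neuronal tubulin reaction mix from a commercial kit, run per the manufacturer. Compound or DMSO vehicle is added at varying concentrations. Polymerization is followed kinetically at 37 °C for 1 h by fluorescence, excitation 360 ± 10 nm and emission 440 ± 10 nm. IC50 is read at the 20 or 60 min time point. Duplicates in one experiment.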
# A-375 = assay: Cytotoxicity against human A375 cells; assay type: functional, cell-based; method in brief: as §1
# MDA-MB-231 = assay: Cytotoxicity against human MDA-MB-231 cells; assay type: functional, cell-based; method in brief: as §1
# [2] = Inhibition of bovine neuronal tubulin polymerization for 20 mins; parameters: species or system Bos taurus; method in brief: as §2
Structure (SMILES),IC50 (U-937) [nM],IC50 (PC-3) [nM],IC50 (Jurkat) [nM],IC50 (MCF7) [nM],IC50 (HCT-116) [nM],IC50 [1] [nM],IC50 (A-375) [nM],IC50 (MDA-MB-231) [nM],IC50 [2] [nM]
O=C(CN1C(=O)C(=O)c2cc(Br)cc(Br)c21)c1ccc(Br)cc1,9180,–,–,–,–,–,–,–,–
O=C(CN1C(=O)C(=O)c2cc(Br)cc(Br)c21)c1cccc(Br)c1,6360,–,–,–,–,–,–,–,–
O=C1C(=O)N(Cc2ccc3ccccc3c2)c2c(Br)cc(Br)cc21,740,2290,410,3500,1510,6470,6560,2560,2870
COc1ccc(CCN2C(=O)C(=O)c3cc(Br)cc(Br)c32)cc1,2350,–,2660,–,–,–,–,4510,–
O=C(CN1C(=O)C(=O)c2cc(Br)cc(Br)c21)c1ccccc1,9970,–,–,–,–,–,–,–,–
O=C1C(=O)N(CCc2ccccc2)c2c(Br)cc(Br)cc21,780,–,1520,–,–,6600,–,4350,4040
O=C1C(=O)N(CCc2ccc(Br)cc2)c2c(Br)cc(Br)cc21,880,2210,1150,6020,1620,–,4340,2010,–
COc1cccc(CCN2C(=O)C(=O)c3cc(Br)cc(Br)c32)c1,1070,–,2000,–,–,–,–,5240,–
O=C1C(=O)N(CCc2cccc(Br)c2)c2c(Br)cc(Br)cc21,780,2090,1210,4040,1410,–,3440,2720,–
O=C1C(=O)N(Cc2cccc3ccccc23)c2c(Br)cc(Br)cc21,190,1440,910,7710,1150,12000,3950,2490,4710
COc1cccc(C(=O)CN2C(=O)C(=O)c3cc(Br)cc(Br)c32)c1,4700,–,–,–,–,–,–,–,–
COc1ccc(C(=O)CN2C(=O)C(=O)c3cc(Br)cc(Br)c32)cc1,5320,–,–,–,–,–,–,–,–
CC[C@]1(O)C[C@@H]2CN(CCc3c([nH]c4ccccc34)[C@@](C(=O)OC)(c3cc4c(cc3OC)N(C)[C@H]3[C@@](O)(C(=O)OC)[C@H](OC(C)=O)[C@]5(CC)C=CCN6CC[C@]43[C@@H]65)C2)C1 [VINBLASTINE],–,–,–,–,–,1660,–,–,950
